# How the values were obtained:
# Hepatitis C virus = test: Antiviral activity against Hepatitis C virus infected human 2209-23 cells by genotype 1b replicon assay; format: functional, organism-based, Hepacivirus hominis
# [1] = Antiproliferative activity against human 2209-23 cells by [3H]thymidine incorporation scintillation proximity assay; format: functional, cell-based
# Method in brief: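 Cell proliferation was read as uptake of tritiated thymidine into cellular DNA, quantified by scintillation proximity, and reported as an IC50. It served to flag possible loss of selectivity against human polymerases.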
# [2] = Cytotoxicity against human 2209-23 cells by WST1 cell ciability assay; format: cell-based
Structure (SMILES),IC50 (Hepatitis C virus) [µM],IC50 [1] [µM],CC50 [2] [µM]
[N-]=[N+]=N[C@]1(CO)O[C@@H](n2ccc(N)nc2=O)[C@@H](O)[C@@H]1O,0.171,> 100,
[N-]=[N+]=N[C@]1(CO)O[C@@H](n2ccc(N)nc2=O)[C@H](O)[C@H]1O,27.8,,
[N-]=[N+]=N[C@]1(CO)O[C@@H](n2ccc(N)nc2=O)[C@H](O)[C@@H]1O [4'-AZIDOCYTIDINE],,> 100,
Nc1ccn([C@@H]2O[C@H](CO)[C@@H](O)[C@@H]2O)c(=O)n1 [CYTARABINE],0.02,0.029,< 100

# Further lines, with some results ahead:
IC50 (Hepatitis C virus) [µM],Structure (SMILES),IC50 [1] [µM],CC50 [2] [µM]
> 100,C[C@]1(O)[C@H](n2ccc(N)nc2=O)O[C@@](CO)(N=[N+]=[N-])[C@H]1O,,
> 100,[N-]=[N+]=N[C@@]1(CO)C[C@@H](O)[C@H](n2ccc(N)nc2=O)O1,,
> 100,C[C@@]1(O)[C@H](n2ccc(N)nc2=O)O[C@@](CO)(N=[N+]=[N-])[C@H]1O,,

# — ChEMBL document CHEMBL1139326, “The design, synthesis, and antiviral activity of 4'-azidocytidine analogues against hepatitis C virus replication: the discovery of 4'-azidoarabinocytidine” (J Med Chem, 2009)
